In the library only some 2% were active in any assay of this set; here they are far more common.
NR2E3 ag-1: inhibitors of NR2E3-RetCOR corepressor binding, primary screen, NR2E3 agonist project, biochemical, TR-FRET, GST-NR2E3, biotin-RetCOR. Photoreceptor-specific nuclear receptor (Homo sapiens), Q9Y5X4. 1536-well. inhibition of corepressor binding, % at 4.78 µM. 0.12% of 320,000 active. AID 2300, 2010;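 active means percent inhibition above the cutoff of mean plus 3 SD of all tested compounds, set per screening campaign, cut at about 20% in these data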;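 further: 0% = DMSO wells and 100% = biotin wells as full block of FRET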
Target sequence (Q9Y5X4 whole entry, looked up): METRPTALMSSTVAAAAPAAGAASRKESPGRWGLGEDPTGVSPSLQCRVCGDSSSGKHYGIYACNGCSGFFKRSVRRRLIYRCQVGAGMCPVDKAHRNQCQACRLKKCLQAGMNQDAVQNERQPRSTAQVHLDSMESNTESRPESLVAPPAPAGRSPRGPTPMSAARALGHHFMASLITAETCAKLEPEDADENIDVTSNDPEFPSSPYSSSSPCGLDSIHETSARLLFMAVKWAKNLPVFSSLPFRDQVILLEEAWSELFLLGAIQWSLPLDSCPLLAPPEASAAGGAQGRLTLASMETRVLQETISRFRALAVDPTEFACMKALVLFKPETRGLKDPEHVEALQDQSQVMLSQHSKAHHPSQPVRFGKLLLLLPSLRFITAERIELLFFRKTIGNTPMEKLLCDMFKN
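Assay system: NR2E3–RetCOR corepressor complex. Quantity: 1.35 nM GST-NR2E3. Buffer or medium: pH 7.5 Tris-based buffer. Reagent: biotinylated RetCOR corepressor at 7 nM final. Schedule: 5 h at 4 °C. Detection: TR-FRET, emission read at 617 and 671 nm. Replicates: one well per compound, singlicate testing.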
NR2E3 ag-2: NR2E3 agonists in two-hybrid cells, primary screen, cell-based, luminescence, CHO-S, Gal4-NCOR/VP16-NR2E3. luciferase. Photoreceptor-specific nuclear receptor (Homo sapiens), Q9Y5X4. inhibition of corepressor binding, % at 3.98 µM. AID 602229, 2012. 0.35% of 360,000 active;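 active means inhibition above the mean of all tested compounds plus 3 SD, cut at about 70% in these data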;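 further: 0% = DMSO with NR2E3 transfected cells and 100% = cells lacking NR2E3 construct; higher means lower luciferase signal from less NR2E3 corepressor binding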
HIF activator: HIF pathway transcriptional activators, primary screen, cell-based, U2OS HRE-luciferase, luminescence; U2OS HRE-luciferase reporter; normalized: DMSO 0%, desferrioxamine 100%; activation, % at 7.5 µM (by protocol); 0.32% of 300,000 active;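 active means mean activation of at least 10% of the iron chelator positive control signal, with at least half of replicates also reaching 10%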
TROY NFkB inh: inhibitors of TROY-driven NF-kB signaling, primary screen, Q293 LMP1-TROYcd cells, NF-kB luciferase, uHTS | Q293 LMP1-TROYcd NF-kB luciferase reporter, 4 h | inhibition, % at 10 µM | 0.98% of 360,000 active | AID 1347056, 2019;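 active means compounds whose plate-normalised and pattern-corrected inhibition of the luciferase reporter signal at the single screening dose is 50% or more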
LMP1 NFkB inh: EBV LMP1-driven NF-kappaB luciferase reporter inhibitors, primary screen, cell-based, luminescence, single point; 0.69% of 350,000 active; LMP1-induced NF-kappaB luciferase reporter cells; inhibition, % at 12.5 µM; AID 504558, 2011; in the data active means inhibition above about 41%;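 further: 0% = neutral control wells and 100% = reference inhibitor control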
The depositor's hits bear a star.

For CCOC(=O)C(=CNc1cc(C)nn1-c1ccc(Cl)cc1)C(=O)OCC the results were NR2E3 ag-1 2, NR2E3 ag-2 -38, HIF activator 2, TROY NFkB inh 43 and LMP1 NFkB inh 12.
For COCCNC(=O)C1CCC(CNS(=O)(=O)c2ccccc2)CC1 (stereo not drawn) the results were NR2E3 ag-1 -1, NR2E3 ag-2 8, HIF activator 0, TROY NFkB inh -5 and LMP1 NFkB inh 56*.
CC(C)[C@H](NC(=O)[C@@H]1CSC2c3ccccc3C(=O)N21)C(=O)NCc1ccncc1 (stereo partly drawn) was read as NR2E3 ag-1 2, NR2E3 ag-2 -19, HIF activator 2, TROY NFkB inh -11 and LMP1 NFkB inh -4.
NNC(=O)c1cccc(COc2ccc3c(c2)CCC3)c1 was read as NR2E3 ag-1 2, NR2E3 ag-2 -208, HIF activator -4, TROY NFkB inh -79 and LMP1 NFkB inh 63*.
For O=[N+]([O-])c1ccc(O)c(C=Nc2cccc3ccccc23)c1 the results were NR2E3 ag-1 -2, NR2E3 ag-2 9, HIF activator -1, TROY NFkB inh 36 and LMP1 NFkB inh -11.
CN(C)S(=O)(=O)c1ccc(NC(=O)c2cc(-c3cccs3)nc3ccccc23)cc1 was read as NR2E3 ag-1 -1, NR2E3 ag-2 -14, HIF activator -1, TROY NFkB inh 88* and LMP1 NFkB inh -6.
Screening CC(C)(C)c1ccc(-c2cn(-c3ccc(Br)cc3)c3[n+]2CCCS3)cc1 returned NR2E3 ag-2 -2, HIF activator 0, TROY NFkB inh 36 and LMP1 NFkB inh 28.
`COc1ccc(-c2nc(-c3cccs3)no2)cc1` gave NR2E3 ag-1 -2, NR2E3 ag-2 -84, HIF activator -3, TROY NFkB inh 58* and LMP1 NFkB inh 48*.
For COc1ccc(-c2cc3nc4n(c(=O)c3s2)CCC4)cc1 the results were NR2E3 ag-1 3, NR2E3 ag-2 -103, HIF activator -1, TROY NFkB inh 62* and LMP1 NFkB inh 52*.
`COc1ccc(NC(=O)c2ccc(Cl)c(S(=O)(=O)N3CCc4ccccc4C3)c2)cn1` gave NR2E3 ag-1 1, NR2E3 ag-2 -8, HIF activator 0, TROY NFkB inh 53* and LMP1 NFkB inh 5.
For O=c1c2c(nc3cc(-c4cccc(F)c4)[nH]n13)CCC2 the results were NR2E3 ag-1 2, NR2E3 ag-2 -176, HIF activator 0, TROY NFkB inh 10 and LMP1 NFkB inh 0.
`COc1ccc(-c2cc3c(=O)n(CC(=O)N4CCN(C)CC4)ncn3n2)cc1` gave NR2E3 ag-1 0, NR2E3 ag-2 -46, HIF activator 1, TROY NFkB inh -16 and LMP1 NFkB inh -4.
`COc1cccc(/C=N/Nc2ncnc(Cl)c2N)c1O` gave NR2E3 ag-1 -3, NR2E3 ag-2 -29, HIF activator -2, TROY NFkB inh 61* and LMP1 NFkB inh 65*.
Screening O=C(CSc1ccc(-c2ccccn2)nn1)c1ccccc1 returned NR2E3 ag-1 7, NR2E3 ag-2 -87, HIF activator 2, TROY NFkB inh -28 and LMP1 NFkB inh -9.
`Cc1cccc(CN2C(=O)c3ccccc3S(=O)(=O)c3ccc(C(=O)NCCCN4CCCC4)cc32)c1` gave NR2E3 ag-1 1, NR2E3 ag-2 6, HIF activator -1 and TROY NFkB inh -23.
N=c1oc2cc(O)ccc2cc1C(=O)Nc1nc2ccccc2s1 was read as NR2E3 ag-1 5, NR2E3 ag-2 -43, HIF activator 3, TROY NFkB inh 50* and LMP1 NFkB inh -36.
Screening COc1cccc(/C=N/Nc2cc(-n3nc(C)cc3-c3ccccc3)ncn2)c1O returned NR2E3 ag-1 0, NR2E3 ag-2 -30, HIF activator 52*, TROY NFkB inh 26 and LMP1 NFkB inh 4.
CCc1nn(C(C)C(=O)NCc2cccc(Cl)c2)c(=O)c2cc3occc3n12 (stereo not drawn) was read as NR2E3 ag-1 1, NR2E3 ag-2 7, HIF activator 0, TROY NFkB inh -9 and LMP1 NFkB inh -5.
Screening NC(=O)c1cc2ccncc2c2ccccc12 returned NR2E3 ag-1 1, NR2E3 ag-2 -33, HIF activator 6, TROY NFkB inh 58* and LMP1 NFkB inh 35.

From PubChem
